Experimental data gathered from unrelated publications.
Lines come from different studies, so protocols differ.
PKN1: Serine/threonine-protein kinase N1 (PKN1, Homo sapiens, UniProt Q16512)
PIK3C2G: Phosphatidylinositol 3-kinase C2 domain-containing subunit gamma (PIK3C2G, Homo sapiens, UniProt O75747)

CN1CCC(C(c2ccccc2)c2ccccc2)CC1  koff (Histamine H1 receptor (HRH1, Homo sapiens, UniProt P35367); binding): 0.133 s⁻¹
CC(=O)c1c(O)c(C)c(O)c(Cc2c(O)c3c(c(C(=O)/C=C/c4ccccc4)c2O)OC(C)(C)C=C3)c1O  activity vs control (PKN1; enzyme activity; inhibitor; 1 µM): 84%
COc1ncccc1-c1cnn2ccc(N3CCN(C(=O)OC(C)C)CC3)nc12  remaining binding (PIK3C2G; binding; competition with immobilised ligand; 1 µM): 94%
Nc1ncc(-c2nc(N3CCOCC3)nc(N3CCOCC3)n2)c(C(F)F)n1  remaining binding (PIK3C2G; binding; competition with immobilised ligand; 10 µM): 0.75%
CN(C)C(=O)COC(=O)Cc1ccc(OC(=O)c2ccc(NC(=N)N)cc2)cc1  inhibition (Cathepsin L2 (CTSV, Homo sapiens, UniProt O60911); enzyme activity; inhibitor; 10 µM): 1%
CN1CC[C@]2(C)c3cc(OC(=O)Nc4ccccc4)ccc3N(C)[C@H]12  inhibition (Muscarinic acetylcholine receptor M4 (CHRM4, Homo sapiens, UniProt P08173); ligand displacement; radioligand; 10 µM): 0%
COc1ccc2c(c1)/C(=C/c1cnc[nH]1)C(=O)N2  activity vs control (PKN1; enzyme activity; inhibitor; 1 µM): 55%
Cc1nn(C)cc1-c1nc2c(N3CCN(Cc4ccc(Cl)cc4)CC3)c(Cl)cnc2[nH]1  remaining binding (Cyclin-dependent kinase 18 (CDK18, Homo sapiens, UniProt Q07002); binding; competition with immobilised ligand; 1 µM): 100%
N#C/C(=C\c1ccc(O)c(O)c1)C(N)=S  activity vs control (PKN1; enzyme activity; inhibitor; 1 µM): 69%
CCOC(=O)c1ccc(OC(=O)CCCCCNC(=N)N)cc1  inhibition (Matrix metalloproteinase-9 (MMP9, Homo sapiens, UniProt P14780, Q279R); enzyme activity; inhibitor; 10 µM): 13%
